# Compound activity from PubChem.
# FXIa inh 1536: inhibitors of human coagulation factor XIa; P03951; purified FXIa, Boc-Glu-Ala-Arg-AMC fluorogenic substrate; inhibition, % at 5 µM; 220,000 tested, 0.14% active;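 active means inhibition of at least 40%; inactive means inhibition below 40%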;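 further: fluorescence of freed AMC excited at 355 nm; 0% = enzyme without compound and 100% = no enzyme blank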
# Thrombin inh: thrombin (human) inhibition. inhibition, % at 5 µM. AID 1046. alpha-thrombin, Boc-VPR-AMC fluorogenic substrate cleavage. P00734. 220,000 tested, 0.26% active;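 active means inhibition at or above 40%; inactive means inhibition below 40%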;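 further: 0% = enzyme with no compound and 100% = wells without enzyme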
#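 System – human alpha-thrombin protein · Reagent – Boc-VPR-AMC substrate, 15 µM final · Compound – 5 µM single dose in 0.2% DMSO · Schedule – reaction at room temperature · Technique – AMC fluorescence at 355 nm excitation and 460 nm emission · Read-out basis – % inhibition relative to enzyme controls and enzyme-free blanks · Control set – no-compound enzyme wells and no-enzyme blanks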
# KLK5 inh: inhibitors of human kallikrein 5; Q9Y337; recombinant hK5, fluorogenic AMC substrate cleavage; inhibition, % at 5 µM; 210,000 tested, 0.59% active; AID 873;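 active means inhibition of 40% or more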;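 further: 0% = enzyme controls without compound and 100% = no-enzyme blanks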
# PERK inhibitor: inhibitors of human PERK kinase | Q9NZJ5 | CHO PERK-DD fusion, SEAP luminescence translation reporter | inhibition, % at 5.6 µM | 220,000 tested, 0.17% active | AID 1416;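 active means inhibition above the mean inhibition of all tested compounds plus 3 SD, set separately per screening campaign, cut at about 2.9% in these data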;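 further: PERK kinase domain activated by AP20187 dimerizer at 100 nM; 0% = DMSO with dimerizer and 100% = rapamycin at 8.4 µM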
# FXIIa inh 1536: factor XIIa (human) inhibition | P00748 | purified FXIIa, Boc-QGR-AMC fluorogenic substrate, 2 h | inhibition, % at 5 µM | 220,000 tested, 0.3% active | AID 800; in the data active means inhibition above about 40%;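 further: 0% = enzyme with no compound and 100% = blank without enzyme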
# Furin inhibitor: inhibitors of human furin | P09958 | purified furin, fluorogenic substrate cleavage | inhibition, % at 20 µM or 30 µM | 220,000 tested, 0.061% active; in the data active means inhibition above about 25%
# Numbers without * were called inactive; · = no result given. Most compounds without a hit are left out; they make up all but 1.2% or so of the library.
SMILES,FXIa inh 1536,Thrombin inh,KLK5 inh,PERK inhibitor,FXIIa inh 1536,Furin inhibitor
O=c1[nH]c2ccccc2nc1-c1ccc(Cl)cc1,5.5,4.1,3.4,1.3,10.4,3.8
CC12CCC(C(=O)NC(c3ccccc3)c3ccccc3)(OC1=O)C2(C)C (stereo not given),12.5,13.4,37.2,-1.3,55.0*,-14.7
NC(=O)C1(N2CCCCC2)CCN(Cc2ccc(F)cc2)CC1,-0.3,23.2,48.7*,-1.1,11.2,-15.9
COCCCn1cn[nH]c1=S,28.0,-7.7,63.4*,-0.6,22.2,-7.9
CCCc1nc2c(=O)[nH]c3ccccc3c2o1,5.1,18.1,44.3*,1.0,16.0,-21.4
O=C(c1ccco1)[C@@H]1[C@@H]2C(=O)N(c3ccc(F)cc3)C(=O)[C@@H]2C2c3ccccc3C=CN21 (stereo not given in full),9.8,5.2,7.4,3.0*,20.1,-14.3
COCCn1c(SCC(=O)Nc2sccc2C(N)=O)nnc1-c1ccncc1,-3.4,5.1,-2.8,0.5,0.7,-35.1
CSc1cccc(NC(=O)C2CCN(C(=O)c3ccccc3C)CC2)c1,-1.0,-9.2,-10.3,-0.6,0.4,-22.2
Cc1nc(SCC(=O)NC(=O)NC(C)C)nc(C)c1C,22.9,35.1,50.1*,0.5,30.6,-6.8
CN(C)c1ccc(C(=S)N2CCOCC2)cc1,12.0,-6.8,-4.5,0.1,45.0*,3.7
COc1ccc(F)cc1S(=O)(=O)NC1CCCC1,-5.0,3.6,-3.1,0.1,13.7,-18.5
COc1ccc(C(=O)CC(Nc2ccc([N+](=O)[O-])cc2)c2ccc(Cl)cc2)cc1 (stereo not given),-8.8,10.2,-0.8,-0.9,-13.8,-15.3
O=C1OCC2OC(O)C(O)C(O)C2OC(=O)c2cc(O)c(O)c(O)c2-c2c(O)c(O)c3oc(=O)c4c(c(O)c(O)c5oc(=O)c2c3c54)-c2c1cc(O)c(O)c2O (stereo not given),59.1*,-4.1,22.8,·,-3.1,-0.3
c1coc(-c2nc3ccccc3nc2-c2ccco2)c1,12.8,16.0,12.1,0.6,45.0*,-9.9
O=c1oc(-c2ccco2)nc2c1cnn2-c1ccccc1,13.6,16.8,21.1,1.2,47.6*,-27.8
NS(=O)(=O)c1ccc(CCNC(=O)Cc2ccccc2[N+](=O)[O-])cc1,58.6*,52.4*,20.6,0.2,59.3*,-4.0
COc1ccc(SC[C@H](Cc2ccccc2)N2CCN(C)CCC2=O)cc1,-1.4,-3.7,-0.2,·,7.5,-28.2
Cc1cccc(OCC(=O)N2CCN(C(=O)c3ccco3)CC2)c1,3.0,-2.9,·,0.6,10.0,-14.4
COc1ccc(C(=O)n2ccc(C)n2)cc1Br,7.2,6.7,69.8*,1.3,19.0,-20.6
O=c1cc(-c2ccccc2)nc(SCCOc2ccccc2Cl)[nH]1,28.1,14.5,15.9,0.1,23.9,-10.7
O=C(CN1C(=O)c2cccc3cccc(c23)C1=O)N1CCN(Cc2ccc3c(c2)OCO3)CC1,-3.4,-6.7,-19.7,-0.2,6.9,-34.8
Cc1nc2ccccc2c(=O)n1NC(=O)CCC(=O)O,1.9,7.6,-0.7,0.1,11.1,-18.3
Cc1ccc(S(=O)(=O)CCC(=O)OCc2ccc(Cl)cc2)cc1,16.4,18.0,52.6*,0.0,29.0,-5.5
O=C(CN1C(=O)COc2ccc(S(=O)(=O)N3CCOCC3)cc21)NCc1ccccn1,3.5,-1.3,1.2,3.5*,9.2,-1.2
CCN(C(=O)COC(=O)/C=C/c1c(C)nn(Cc2ccc(C)cc2)c1C)C1CCS(=O)(=O)C1 (stereo not given),0.0,-6.6,-2.4,0.9,6.8,-18.0
SMILES,FXIa inh 1536,Thrombin inh,KLK5 inh,PERK inhibitor,FXIIa inh 1536,Furin inhibitor
COc1ccc(C2C(C(=O)O)c3ccccc3C(=O)N2C)cc1Br (stereo not given),34.4,1.0,2.8,-0.1,57.5*,-33.4
CCN(CC)CCCNC(=O)c1ccc2c(Cl)c3c(nc2c1)CCCC3,-4.8,11.5,-3.3,-1.2,6.5,-22.0
N/C(=N\S(=O)(=O)c1ccccc1)c1ccc([N+](=O)[O-])cc1,-8.9,47.7*,8.4,0.2,9.0,-6.7
CC(Nc1nc2ncn(Cc3ccccc3)c2c(=O)[nH]1)C(=O)O (stereo not given),11.2,62.0*,16.8,0.8,23.8,-0.6
O=C(CN1C(=O)COc2ccc(S(=O)(=O)N3CCOCC3)cc21)NCc1ccco1,1.6,-3.5,3.6,1.9,4.7,-25.7
CCc1nnc(NS(=O)(=O)c2ccc(N=CC3=C(O)CC(C)(C)CC3=O)cc2)s1,0.1,3.6,·,1.3,7.5,26.1*
COc1cc(/C=C/C(=O)O)cc(S(=O)(=O)NCCCC(=O)O)c1OC,3.5,4.1,-11.9,0.7,7.7,-27.1
Cc1cc(Cl)c(S(=O)(=O)N2CCCCCC2)cc1OCC(N)=O,8.6,31.9,41.3*,0.2,12.9,-21.3
Nn1cc(-c2ccccc2)nc1SCC(=O)Nc1ccc(S(N)(=O)=O)cc1,-3.7,-12.6,-2.1,-0.3,0.0,-11.9
CC(=O)N1CCN(Cc2nc(-c3cccc(Cl)c3)no2)CC1,-2.8,-5.7,0.3,1.2,5.1,-17.3
Cc1ccc2c(c1)CC1(CN2C)C(=O)OC2(CCCCC2)OC1=O,15.0,60.9*,-20.2,0.5,14.4,-6.0
O=C1c2ccccc2C(=O)N1CCCN1CCN(CCCN2C(=O)c3ccccc3C2=O)CC1,·,·,·,-0.4,·,-15.5
Clc1cc2c(nn1)Nc1ccccc1S2,2.5,3.9,-1.1,0.8,8.7,-10.5
CC(C)c1ccc(NC(=S)Nc2ccc3cn[nH]c3c2)cc1,1.1,41.8*,3.1,0.2,6.9,-21.7
Cc1cccc(C(=O)NNC2=CC(=O)CC(C)(C)C2)c1O,4.2,1.7,1.7,0.2,9.1,-19.9
COCCNC(=O)c1ccc(NC(=O)C2(c3ccccc3)CCCC2)cc1,-5.3,1.0,-23.6,2.1,-8.7,-19.7
Cc1ccccc1-n1cc(-c2ccc(Br)cc2)nc1SCC(N)=O,28.5,19.3,46.1*,-0.3,15.9,2.8
Cn1c2c(c(=O)n3ncnc13)CCCC2,-0.8,-3.4,1.0,0.9,0.8,-7.4
Cc1cccc(OCCN2C(=O)c3ccccc3C2=O)c1,-2.3,-1.4,-2.4,0.2,7.7,-16.4
CC(=O)c1cccc(NC(=O)COC(=O)c2n[nH]c3ccccc23)c1,3.1,-6.5,10.6,-0.1,10.9,-29.0
O=c1c2cnn(-c3ccccc3)c2nc(-c2ccco2)n1-c1ccccc1,-10.0,-9.1,-6.5,0.6,-14.8,-0.5
O=C(Nc1ccc2c(c1)oc1ccccc12)N1CCOCC1,41.9*,3.3,-12.6,0.7,13.3,-29.2
CSc1n[nH]c(NCc2ccc(C)cc2)n1,11.3,0.4,-0.8,0.0,17.3,26.8*
